A short description of this data set: Toxicity liver stage against HepG2, at 10uM. The settings on record: human, HepG2-A16-CD81EGFP cells; read-out: INHIBITION
Type of data set: cell-based. Set-up: test concentration 10 uM, cell line HepG2-A16-CD81EGFP. Put shortly:
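Uninfected HepG2-A16-CD81EGFP cells, 3 × 10^3 per well, 1536-well, plated on prespotted compound at 10 μM final, parasite-free screening media added to match infected plates; puromycin 10 μM positive, DMSO 0.5% negative; run in parallel with 48 h PbLuc assay at 37 °C, 5% CO2; viability by CellTiter-Glo luminescence, normalized to controls.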
`O[C@@H]1C[C@@H](c2nc(-c3ccccc3)no2)N(C2CCOCC2)C1`: the cytotoxicity at 10 µM was -1.83%.
Regarding `Cc1ccc(CN[C@@H]2CO[C@H](CNS(=O)(=O)c3ccccc3)[C@H]2O)cc1`, the cytotoxicity at 10 µM is -10.1%.
As for `COCCOc1ccc(C(=O)N[C@@H]2CNCCC[C@H]2O)cc1`, the cytotoxicity at 10 µM was 4.67%.
In the case of `CC1(C)[C@H](Cc2cc(CO)on2)C[C@@H]1N(CC1CC1)CC1CC1` it was 3.82%.
In the case of `COc1ccc(Nc2nc(N)c(C(C)=O)s2)cc1OC` it was 1.8%; in that of `Cc1cc(N2CCCC2)nc(N(C)CCO)c1C#N`, 0.252%.
Regarding `Cc1cccc(N2CCN(S(=O)(=O)CCN)CC2)c1`, the cytotoxicity at 10 µM is 0.0723%.
In the case of `O=S(=O)(NCC1CCN(c2cnccn2)CC1)C1CC1` it was 11.3%; in that of `O=C(Cn1ccc2ccccc21)Nc1cc(N2CCCC2)ncn1`, 4.24%; in that of `O=C(CSC1CCCC1)N1CCN(c2ccc(-n3cncn3)nn2)CC1`, 6.93%.
Regarding `CN1C(=O)C2(CCN(C(=O)C3CCOCC3)CC2)c2ccccc21`, the cytotoxicity at 10 µM is 2.5%.
On to `CCN1C(=O)CCC12CCN(C(=O)c1ccco1)CC2`, for which the cytotoxicity at 10 µM is -3.66%.
Under `CC(=O)NCC(=O)N1CCC2(CC1)C(=O)N(CC1CC1)c1ccccc12` stands -4.1%.
Take `CCN(C)C(=O)c1ncn2c(C3CCN(S(C)(=O)=O)CC3)ccnc12`: the cytotoxicity at 10 µM is -3.68%.
Consider `CC(=O)N1CCC2(CC1)C(=O)N(C)c1c(F)cccc12`, for which the cytotoxicity at 10 µM is -11.2%.
With `CC(C)N(C)Cc1cnc2n1CCN(Cc1cccc(C#N)c1)C2`, the cytotoxicity at 10 µM was determined as 7.48%.
Under `CCOCC1CN(C(=O)C2=CCCC2)Cc2cnn(C)c21` (stereo unspecified) stands 1.49%.
On to `CCOC(=O)c1ccc(NC(=O)c2c(O)nc3c(c2O)CCCC3)cc1`, for which the cytotoxicity at 10 µM amounted to 8.46%.
On to `Cc1cccc(NC(=O)Cc2cnc3n(C)c(=O)[nH]c(=O)n23)c1`, for which the cytotoxicity at 10 µM was -5.17%.
As for `O=C(c1ccnnc1)N1CCC2(CC1)CC(N1CCOCC1)C2`, the cytotoxicity at 10 µM was determined as 6.97%.
Consider `CC(C)(C)NC(=O)c1ccn(COc2ccccc2Cl)n1`, for which the cytotoxicity at 10 µM was 10.7%.
As to `CSc1ccc(CNc2n[nH]c(C)n2)cc1`, the cytotoxicity at 10 µM is -3.58%.
As for `CCn1cc(NC(=O)c2c(C)nn(C)c2C)c(C(N)=O)n1`, the cytotoxicity at 10 µM was determined as 0.946%.
In the case of `CCOCCCNc1ncc(-c2onc(C)c2C)c(-c2ccco2)n1` it was 10.2%; in that of `CN(C)C(=O)C1CCc2nnc(CNC(=O)c3ccc(Cl)cc3Cl)n21` (stereo unspecified), 7.61%.
Take `CC(C)(C)n1cc(C#N)cc1NC(=O)CCS(=O)(=O)C1CCCC1`: the cytotoxicity at 10 µM is -0.935%.
In the case of `CC(C)CCN1CCN(c2ncnc3nc(N)ccc23)CC1` it was 11.5%.
For `CC(C(N)=O)N1CCN(c2ncc(Cl)cn2)CC1` (stereo unspecified), the cytotoxicity at 10 µM was -1.26%.
`Cc1nn(C)c(Cl)c1C(=O)NCC1(C(N)=O)CCOCC1`: the cytotoxicity at 10 µM was 1.64%.
Regarding `CCCc1nnc(SCC(=O)Nc2cc(C(C)(C)C)nn2C)[nH]1`, the cytotoxicity at 10 µM stood at 10.7%.
In the case of `CC(C)(C)NC(=O)N1CCN2C(=O)OCC2C1` (stereo unspecified) it was -1.96%; in that of `O=C(NC1CCN(c2ccccc2OC(F)F)C1)c1cccnc1` (stereo unspecified), 6.89%.
As for `CCC(=O)NCC(=O)NC(Cc1ccccc1)c1sccc1C` (stereo unspecified), the cytotoxicity at 10 µM came to 9.25%.
In the case of `CCSc1cc(C(=O)NC2CCN(C(=O)c3ccncc3)CC2)ccn1` it was 5.88%.
In the case of `CC(C)(C)C(=O)NCCCC(=O)NC(C)(C)c1ccc2c(c1)OCO2` it was 12.1%; in that of `O=C(CCCn1cncn1)NC1(c2cccc(Br)c2)CC1`, 9.57%; in that of `CCc1cnc(CN(C)C2CCN(CC3CCN(C(C)=O)CC3)C2)o1` (stereo unspecified), 4.84%.
With `N#Cc1ccccc1N1CCC(Nc2nccnc2C#N)CC1`, the cytotoxicity at 10 µM was 12.9%.
In the case of `O=S(=O)(NCC1CCOC1)N1CCc2ccccc2C1` (stereo unspecified) it was -4.06%.
In the case of `Cc1ccc(CNCc2c[nH]nc2C(C)(C)C)c(OC2CCOC2)c1` (stereo unspecified), the cytotoxicity at 10 µM was determined as 13.8%.
In the case of `CCOCCN1CCN(CCOCC(F)(F)F)CC1` it was 1.83%; in that of `CNC(=O)c1cccc(NC(=O)CN2CCN(S(C)(=O)=O)CC2)c1`, 1.82%; in that of `CS(=O)(=O)NC[C@H]1OC[C@@H]2CN(Cc3cccnc3)CC[C@@H]21`, 12.7%.
Under `Cc1ccc(N2CCC3(CCN(C(N)=O)CC3)CC2)nn1` stands 1.62%.
Under `CSc1ccc(-c2nc(CN3CCCC(CNC(C)=O)C3)c(C)o2)cc1` (stereo unspecified) stands 2.32%; under `CSCCCN1C[C@H](NC(=O)c2ccc(C#N)nc2)[C@@H](C2CC2)C1`, 2.72%; under `CCc1cc(NCC(O)CN2CCCCC2)ncn1` (stereo unspecified), -0.714%.
Take `COc1cc(C(=O)N2CC(Oc3ccccc3Cl)C2)ccn1`: the cytotoxicity at 10 µM is -3.52%.
In the case of `CC(C)CN1CC(c2nc(-c3ccc(F)cc3)c[nH]2)CC1=O` (stereo unspecified) it was 6.8%; in that of `O=C(C1CCOc2ccccc2C1)N1Cc2cnn(CCO)c2C1` (stereo unspecified), 4.61%.
In the case of `CCCS(=O)(=O)N1CCCC(CCC(=O)N(C)CCc2ccccn2)C1` (stereo unspecified) it was 5.02%.
In the case of `CCc1oc(C(=O)NCCNS(C)(=O)=O)cc1CN1CCCC1` it was 5.53%; in that of `O=C(O)c1ccnc(-c2ccnc(COc3ccccc3Cl)n2)c1`, -9.86%; in that of `Cc1nc(N2CCOc3ccc(CO)cc3C2)c2c(C)noc2n1`, 2.18%.
With `CCCNc1ncc(CN2CCC3(CC2)CNC(=O)C3)cn1`, the cytotoxicity at 10 µM is -7.07%.
In the case of `CCc1ncc2c(n1)CN(C(=O)Cc1cc(OC)cc(OC)c1)C2`, the cytotoxicity at 10 µM came out at 2.78%.
Under `CC(C)N1CCCC(C(=O)NCCCc2cnn(C)c2)C1` (stereo unspecified) stands 17.1%; under `Cc1[nH]ccc1C(=O)N[C@H]1CN(S(C)(=O)=O)C[C@@H]1C1CC1`, 3.28%; under `COc1ccc2nc(CNC(=O)c3cc(C(C)C)on3)[nH]c2c1`, 0.0964%.
Under `CCn1cnnc1CCNC(=O)CCNC(=O)c1ccccc1F` stands 4.49%; under `O=C(O)[C@@H]1CN(Cc2cc3c(cc2Cl)OCO3)C[C@H]1C1CC1`, 0.0851%; under `Cc1ccc(O)c(CN(Cc2ccccc2)Cc2nccs2)n1`, 0.31%.
Turning to `COCCNc1nc2c(c(N3CCn4nc(C)cc4C3)n1)CCNCC2`, the cytotoxicity at 10 µM was determined as 7.8%.
Consider `COc1nc2c(cc1C(=O)NCCc1nc(C)c(C(=O)O)s1)CCC2`, for which the cytotoxicity at 10 µM turned out to be 13.3%.
`CN(C)C[C@@H]1CN(C(=O)Cc2cccc(O)c2)C[C@@H]1CO`: the cytotoxicity at 10 µM came out at 1.92%.
In the case of `CC(C)Cc1ncc2c(n1)CN(C(=O)c1ccc(CN3CCCC3)o1)C2` it was -1.66%.
Under `Cc1cc(O)nc(C2CCCN(Cc3ccncc3)C2)n1` (stereo unspecified) stands -2.81%.
Under `O=C(CN1CCOC(Cn2cccn2)C1)NCc1ccco1` (stereo unspecified) stands -14.6%.
`CC(C)CN1CC(C(=O)NCc2ccnc(-n3cccn3)c2)CC1=O` (stereo unspecified): the cytotoxicity at 10 µM is -5.48%.
As for `Cc1cc(C)n(CC2CCCN2C(=O)CCc2ccco2)n1` (stereo unspecified), the cytotoxicity at 10 µM is -3.75%.
Under `Cc1cc(C)c(CNC(=O)NCc2ccc(F)cc2)c(=O)[nH]1` stands -6.34%; under `CN(CC(=O)NC1(C)CCS(=O)(=O)C1)Cc1ccc(F)c(F)c1` (stereo unspecified), -1.55%.
As for `Cc1nn(C)c(N(C)C)c1CNCc1ccc(OCCN(C)C)cc1`, the cytotoxicity at 10 µM is -4.89%.
For the compound `O=C(c1sccc1C1CC1)N1CCN(CC(F)(F)F)CC1`, the cytotoxicity at 10 µM is -1.58%.
In the case of `O=C(O)c1cc(S(=O)(=O)Nc2cc(Cl)ccc2F)cc2c1OCCO2`, the cytotoxicity at 10 µM was -18.7%.
For `N#Cc1ccc(OCCNCCn2cccn2)cc1`, the cytotoxicity at 10 µM is -4.11%.
Under `O=C(CCCNc1ncccn1)N1CCCC(n2cncn2)C1` (stereo unspecified) stands -4.56%.
For the compound `Cc1nc(CNCC2CN(C3CC3)CCO2)cs1` (stereo unspecified), the cytotoxicity at 10 µM is -10.1%.
Turning to `Cc1cc(C(=O)N2CCCC(n3ccnc3)C2)c(C)n1C1CC1` (stereo unspecified), the cytotoxicity at 10 µM worked out at 1.19%.
In the case of `Cc1noc(Cl)c1CC(=O)N1CCCC(n2cccn2)C1` (stereo unspecified) it was -6.14%; in that of `CN(Cc1nnc(C2CC2)n1C)C1CCN(Cc2ccc(F)cc2)C1` (stereo unspecified), -7.17%; in that of `CS(=O)(=O)N1CCC(NC(=O)COc2ccc(Cl)c(Cl)c2)CC1`, -6.46%.
As for `O=C1CC2(CCCNC2)C(=O)N1Cc1ccccc1` (stereo unspecified), the cytotoxicity at 10 µM stood at 12.1%.
Turning to `O=C(C[C@@H]1COC[C@H]2CN(C3CCC3)C[C@@H]12)NCc1cccnc1`, the cytotoxicity at 10 µM worked out at 12.9%.
Consider `CN1CCc2c(CNc3ncccn3)n[nH]c2C1`, for which the cytotoxicity at 10 µM was -3.21%.
Under `N#Cc1cccc(CN2CC3(CCCCN3c3cncnc3)CC2=O)c1` (stereo unspecified) stands 2.53%.
Under `CCN(CC)Cc1cnc2n1CCN(Cc1c(C)noc1C)CC2` stands 11.2%; under `CNC(=O)COC1COC2(CCN(c3ncccn3)CC2)C1` (stereo unspecified), -3.4%.
In the case of `O=C(Nc1cnccn1)[C@H]1CO[C@H]2CCN(c3ncc(F)cn3)C[C@H]2C1` it was 1.2%; in that of `CN(C)[C@@H]1CCN(S(=O)(=O)C2CC2)[C@H]1Cc1ccccc1`, -7.46%.
Regarding `Cc1cnc(N2CC3(CCN(Cc4cccnc4)C3)C2)nc1`, the cytotoxicity at 10 µM was -2.36%.
Under `CC(C)CN1CCC2(C=C(C(=O)NC3CC3)c3ccccc32)CC1` stands 1.11%.
With `CCc1ccc2c(C3CN(CC4CCC4)C3)ncn2c1`, the cytotoxicity at 10 µM was 7.11%.
Under `Cn1cc(N2CCC3(CCN(Cc4cccnc4)C3)C2=O)cn1` (stereo unspecified) stands 3.63%; under `O=C1C[C@@H]2CC[C@H](CN1)N2C1CCSCC1`, 0.915%.
In the case of `O=C(CCC1CCCC1)N1C[C@@H]2CC[C@H]1CN(Cc1ccncc1)C2` it was -3.76%.

The values are drawn from ChEMBL document CHEMBL4513216, “Probing the Open Global Health Chemical Diversity Library for Multistage-Active Starting Points for Next-Generation Antimalarials” (ACS Infect Dis, 2020).
